# Measurements reported in paper PMC6008205 (Journal of controlled release : official journal of the …, 2018).
# What was measured:
# [1] = Dynamic light scattering particle size and PDI of CSPNs; assay type: physicochemical; details: DLS in ultrapure water, peptide nanodrills 0.4 mM, triplicate
# Procedure, shortened: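 Nanodrills formed spontaneously on vortexing peptide in ultrapure water or PBS pH 7.4. They were measured at 0.4 mM by dynamic light scattering in a quartz cuvette after 2 min equilibration. Measurements were done in triplicate and reported as arithmetic mean ± standard deviation.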
# [2] = ANS spectrofluorimetric analysis of hydrophobic regions; assay type: physicochemical; details: ANS 0.2 µM, CSPNs 2–16 µM, excitation 356 nm; relative to 2F-RT
# Procedure, shortened: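 Test peptides were dissolved in water at 2–16 µM, and the ANS probe was added at 0.2 µM. Spectra were read on a fluorescence microplate reader at ambient temperature, with excitation at 356 nm and emission scanned from 380–600 nm. All measurements were done in triplicate and reported as arithmetic mean ± standard deviation.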
# [3] = Tapping mode AFM analysis of nanodrill size and mechanical stability; details: tapping mode AFM on mica under water, 400 µM peptide solution
substance,measurement,setting,value
FFF--(RADA)2-Tat [3F-RT],PDI,[1],0.434
same,Mean ANS fluorescence intensity compared to 2F-RT,[2],five-fold increase
same,Aspect ratio by AFM,[3],6.2±3.9
same,Nanodrill size (length) by AFM,[3],105±67 nm
